SMILES strings stand for the structures. Calls of active or inactive are those of the source. The calls are words filed in the database; no cut-off is given here.

In data set [1] the target is T1, Proteasome Macropain subunit MB1 (Homo sapiens, UniProt P28074).
T1 sequence (P28074 whole entry): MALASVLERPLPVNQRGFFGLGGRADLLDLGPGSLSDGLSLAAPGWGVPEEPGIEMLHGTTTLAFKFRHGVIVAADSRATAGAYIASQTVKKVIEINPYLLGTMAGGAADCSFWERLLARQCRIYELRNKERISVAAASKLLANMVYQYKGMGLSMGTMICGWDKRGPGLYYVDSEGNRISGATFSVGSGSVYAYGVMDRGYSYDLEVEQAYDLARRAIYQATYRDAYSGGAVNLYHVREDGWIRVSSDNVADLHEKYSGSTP
The experiment in a line: Inhibition of chymotrypsin-like activity of human 20S proteasome preincubated for 15 mins followed by addition of Suc-Leu-Leu-Val-Tyr-AMC as substrate by fluorescence analysis. In short, it runs like this:
(§1)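 Purified human proteasome (25 µg/mL working stock) in 100 mM Tris-HCl pH 8.0 preincubated 15 min with compound. Suc-LLVY-AMC added (50 µM as listed), AMC release followed by fluorescence increase at ex 355/em 460 nm. IC50 by sigmoidal variable-slope fit, mean of three independent determinations.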

Data set [2] in a line: Antiproliferative activity against human RPMI8226 cells measured after 72 hrs by MTS assay. Type of data set: functional, cell-based. The conditions noted are these: RPMI-8226, 72 h. In outline:
(§2)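 MM-1S seeded at 2×10^4/well and RPMI 8226 at 0.5×10^4/well, exposed to compounds for 72 h. MTS then added at 0.5 mg/mL final for 2–4 h, absorbance read at 490 nm with 690 nm background subtraction. Growth inhibition = (A_control − A_sample)/A_control; IC50 from nonlinear sigmoidal variable-slope dose-response fit.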
Background: Tetrazolium dyes change colour on reduction, which living cells bring about.

Data set [3] in a line: Antiproliferative activity against human MM1S cells measured after 72 hrs by MTS assay. Type of data set: functional, cell-based. The settings on record: MM1.S. In short, it runs like this: as §2
The target in data set [4] is T2, Proteasome subunit beta type-5 (Mus musculus) (UniProt O55234).
T2 sequence (whole entry): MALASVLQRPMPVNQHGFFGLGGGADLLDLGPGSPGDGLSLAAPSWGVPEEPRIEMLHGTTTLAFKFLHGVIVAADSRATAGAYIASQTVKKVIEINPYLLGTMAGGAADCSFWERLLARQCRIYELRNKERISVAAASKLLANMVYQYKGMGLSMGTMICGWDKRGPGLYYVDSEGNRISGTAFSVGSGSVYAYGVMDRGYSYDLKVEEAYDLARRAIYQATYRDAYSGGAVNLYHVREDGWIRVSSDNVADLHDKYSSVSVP
The experiment in a line: Inhibition of chymotrypsin-like activity of 20S proteasome in mouse blood at 0.5 to 12.5 uM preincubated for 40 mins followed by addition of Suc-Leu-Leu-Val-Tyr-AMC as substrate relative to control. In kind it is tissue-based. In outline:
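Whole blood from normal mice incubated 40 min with compound (compound:serum 1:50 by volume), centrifuged, cells lysed in 5 mM EDTA pH 8.0 at 4°C for 60 min. Lysate protein (Bradford, 100 µg) assayed in 20 mM HEPES pH 8.0, 0.5 mM EDTA, 0.05% SDS, 1% DMSO with 50 µM Suc-LLVY-AMC; fluorescence at ex 355/em 460 nm.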

Data set [5] deals with T1, Proteasome Macropain subunit MB1. The experiment in a line: Inhibition of chymotrypsin-like activity of 20S proteasome (unknown origin) using succinyl-leu-leu-val-tyr-7-amino-4-methyl coumarin as substrate after 15 mins by fluorescent spectroscopic method. In short, it runs like this:
as §1

Data set [6] is described as follows: Half life in mouse plasma at 2 uM by LC-MS/MS analysis. Type of data set: ADME, cell-free. In outline: (§3)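 Sodium-heparin mouse plasma or blood, pre-warmed to 37°C, spiked to 2 µM final from a 0.02 mM dosing solution in 0.05 M sodium phosphate with 0.5% BSA; duplicates held at 37°C. Time points quenched with acetonitrile, supernatant diluted 1:1 in water for LC-MS/MS. Percent remaining from analyte/internal-standard peak-area ratio versus time 0; T1/2 from single-phase exponential decay fit.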

The nature of data set [7]: Half life in mouse blood at 2 uM by LC-MS/MS analysis. Type of data set: ADME, tissue-based. In short, it runs like this:
as §3

In general, IC50 refers to the concentration that inhibits the measured activity by half. For the compound `C[C@H](NC(=O)N1CCC(C(=O)Nc2cnccn2)CC1)C(=O)N[C@@H](CCc1ccccc1)C(=O)NCc1ccccc1Cl`, the IC50 in data set [1] was determined as 601 nM.
For the compound `CC(C)C[C@H](NC(=O)N1CCC(C(=O)Nc2cnccn2)CC1)C(=O)N[C@@H](CCc1ccccc1)C(=O)NCc1ccccc1Cl`, the IC50 in data set [1] is 16.6 nM; in data set [2] it was 371 nM; in data set [3] it was 261 nM.
As to `O=C(Nc1ccc(F)cc1)C1CCN(C(=O)N[C@@H](CCc2ccccc2)C(=O)N[C@@H](CCc2ccccc2)C(=O)NCc2ccccc2Cl)CC1`, the results for the IC50 in data set [1], in data set [2] and in data set [3] were 16.9 nM, 94.3 nM and 107 nM, respectively.
In data set [1], `C[C@H](NC(=O)N1CCC(NC(=O)c2cnccn2)CC1)C(=O)N[C@@H](CCc1ccccc1)C(=O)NCc1ccccc1Cl` showed an IC50 of 670 nM.
As a reminder, the inhibition is how much of the control response was suppressed. As for `O=C(Nc1ccccc1)C1CCN(C(=O)N[C@@H](CCc2ccccc2)C(=O)N[C@@H](CCc2ccccc2)C(=O)NCc2ccccc2Cl)CC1`, the results for the IC50 in data set [1], in data set [2] and in data set [3] were 3 nM, 18.5 nM and 20.2 nM, respectively. In data set [4], the inhibition is above 60%.
Regarding `O=C(NC1CCN(C(=O)N[C@@H](CCc2ccccc2)C(=O)N[C@@H](CCc2ccccc2)C(=O)NCc2ccccc2Cl)CC1)c1cnccn1`, the 50% inhibitory concentration (IC50) in data set [1] turned out to be 23.7 nM.
`COc1ccc2c(c1)C(CC(=O)N[C@@H](CC(C)C)C(=O)N[C@H](CC(C)C)C(=O)NCc1c(F)cccc1F)CC2=O` (stereo not given in full) yielded an IC50 in data set [5] of 140 nM. In other words, the sub-micromolar range.
As for `O=C(NC1CCN(C(=O)N[C@@H](Cc2ccccc2)C(=O)N[C@@H](CCc2ccccc2)C(=O)NCc2ccccc2Cl)CC1)c1cnccn1`, the midpoint of inhibition in data set [1], the IC50, lay at 344 nM.
A word on the half-life: it is the time in which the quantity being followed falls by half. Low values mean rapid decline, high ones slow decline. As to `O=C(Nc1cccnc1)C1CCN(C(=O)N[C@@H](CCc2ccccc2)C(=O)N[C@@H](CCc2ccccc2)C(=O)NCc2ccccc2Cl)CC1`, the IC50 in data set [1] stood at 1.4 nM; in data set [2], 13.9 nM; in data set [3], 9.5 nM. The half-life at 2 µM in data set [6] came to 7.25 h; in data set [7], 2.98 h. The inhibition in data set [4] is above 60%.
Consider `O=C(Nc1cnccn1)C1CCN(C(=O)N[C@@H](CCc2ccccc2)C(=O)N[C@@H](CCc2ccccc2)C(=O)NCc2ccccc2Cl)CC1`, for which the concentration for half-maximal inhibition (IC50) stood at 14.7 nM in data set [1], 196 nM in data set [2] and 135 nM in data set [3].
With `O=C(Nc1ccccn1)C1CCN(C(=O)N[C@@H](CCc2ccccc2)C(=O)N[C@@H](CCc2ccccc2)C(=O)NCc2ccccc2Cl)CC1`, the IC50 was determined as 2.4 nM in data set [1], 24.7 nM in data set [2] and 22.2 nM in data set [3]. Besides, the inhibition in data set [4] is above 60%.
`O=C(Nc1cnccn1)C1CCN(C(=O)N[C@@H](Cc2ccccc2)C(=O)N[C@@H](CCc2ccccc2)C(=O)NCc2ccccc2Cl)CC1` came in with an IC50 in data set [1] of 153 nM.
For the compound `CC(C)C[C@H](NC(=O)[C@H](CCc1ccccc1)NC(=O)CN1CCOCC1)C(=O)N[C@@H](Cc1ccccc1)C(=O)N[C@@H](CC(C)C)C(=O)[C@@]1(C)CO1` [CARFILZOMIB], the results for the IC50 in data set [2] and in data set [3] were 13.2 nM and 1.5 nM, respectively. The inhibition entry in data set [4] is “Active”.
In the case of `O=C(Nc1nccs1)C1CCN(C(=O)N[C@@H](CCc2ccccc2)C(=O)N[C@@H](CCc2ccccc2)C(=O)NCc2ccccc2Cl)CC1`, the results for the IC50 in data set [1], in data set [2] and in data set [3] were 4.3 nM, 29.5 nM and 32.5 nM, respectively. The compound also returned an inhibition in data set [4] above 60%.
Consider `COc1ccc(NC(=O)C2CCN(C(=O)N[C@@H](CCc3ccccc3)C(=O)N[C@@H](CCc3ccccc3)C(=O)NCc3ccccc3Cl)CC2)cc1`, for which the IC50 in data set [1] came out at 15.7 nM; in data set [2], 84.6 nM; in data set [3] it was 92.9 nM.
Take `CC(C)C[C@H](NC(=O)N1CCC(NC(=O)c2cnccn2)CC1)C(=O)N[C@@H](CCc1ccccc1)C(=O)NCc1ccccc1Cl`: half-maximal inhibition in data set [1] (IC50) was put at 45.7 nM.

Source of the values: ChEMBL document CHEMBL3864143, “Design, synthesis and biological evaluation of novel non-covalent piperidine-containing peptidyl proteasome inhibitors” (Bioorg Med Chem, 2016).
